IC50 data for 45 compounds are collected here from ChEMBL document CHEMBL1255568, “Amino derivatives of indole as potent inhibitors of isoprenylcysteine carboxyl methyltransferase” (J Med Chem, 2010).

Experiment [1] concerns the target Protein-S-isoprenylcysteine O-methyltransferase (Homo sapiens, UniProt O60725). Put plainly: Inhibition of recombinant ICMT expressed in Sf9 cells using [3H] AdoMet after 20 mins by scintillation counting. The gist of the method:
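Sf9 membranes carrying recombinant Icmt (1.0 μg protein) in 100 mM Hepes pH 7.4, 5 mM MgCl2, 100 μM EDTA. Preincubated with compound (final DMSO 2% v/v) for 20 min at 37 °C. Reaction started with final 1 μM biotin-farnesyl-L-cysteine and 0.5 μM [3H]AdoMet, run 20 min at 37 °C, then stopped with Tween 20. Product captured overnight at 4 °C on streptavidin beads, washed, and counted by scintillation. Mean ± SD of 3 or more determinations.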

The test system of another experiment is MDA-MB-231. Put plainly: Antiproliferative activity against human MDA-MB-231 cells after 72 hrs by colorimetric tetrazolium assay. The format is functional, cell-based. The settings on record: MDA-MB-231, 72 h. The gist of the method:
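MDA-MB-231 cells grown in DMEM with 10% FBS and penicillin/streptomycin at 37 °C, 5% CO2, used within passages 10-25. Seeded at 2400 cells/well in DMEM with 5% FBS for 24 h, then exposed to compound (final DMSO 0.5% v/v) for 72 h. MTS-type tetrazolium reagent added for 2 h at 37 °C, absorbance read at 490 nm, blank subtracted. Triplicate wells. IC50 from sigmoidal viability curve, mean of at least two determinations.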

Protein-S-isoprenylcysteine O-methyltransferase, sequence (O60725 whole entry): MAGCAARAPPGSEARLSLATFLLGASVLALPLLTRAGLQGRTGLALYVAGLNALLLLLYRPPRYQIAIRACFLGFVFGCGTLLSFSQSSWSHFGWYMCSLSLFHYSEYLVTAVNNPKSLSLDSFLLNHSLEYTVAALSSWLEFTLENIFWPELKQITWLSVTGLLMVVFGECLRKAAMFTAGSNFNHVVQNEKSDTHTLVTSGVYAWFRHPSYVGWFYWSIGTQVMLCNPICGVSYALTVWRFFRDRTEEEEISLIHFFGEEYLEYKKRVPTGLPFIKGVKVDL

Turning to `CCN(CC)Cc1cn(CC=C(C)C)c2ccccc12`, the IC50 (usually the midpoint of a concentration-inhibition curve) in experiment [1] came to 67 µM; with MDA-MB-231 it was 74 µM. Consider `CC(C)=CCn1cc(CC(N)=O)c2cc(F)ccc21`, for which the IC50 in the experiment with MDA-MB-231 was more than 100 µM. For the compound `CCCCCCCCn1cc(CN2CCN(C)CC2)c2cc(-c3cccc(C)c3)ccc21`, the values for the IC50 (in experiment [1]; in the experiment on MDA-MB-231) were 0.9 µM and 6.1 µM, respectively.

Turning to `CCCCCCCCn1cc(CN2CCOCC2)c2cc(-c3cccc(C)c3)ccc21`, the IC50 came to 2.7 µM in experiment [1] and 24.5 µM in the experiment with MDA-MB-231.

`CCCCCCCCn1cc(C(N)=O)c2cc(-c3cccc(C)c3)ccc21` gave an IC50 with MDA-MB-231 of more than 100 µM. Still for that read-out and setting: as for `CCCCCCCCn1cc(CCC(N)=O)c2cc(-c3cccc(C)c3)ccc21`, the figure is 20.7 µM.

`CCCCCCCCn1cc(CC(=O)OC)c2cc(-c3cccc(C)c3)ccc21`: the values for the IC50 (in experiment [1]; in the experiment with MDA-MB-231) were 76 µM and more than 100 µM, respectively. With `CCCCCCCCn1cc(CC(=O)OCC)c2cc(-c3cccc(C)c3)ccc21`, the IC50 (in experiment [1]; in the experiment with MDA-MB-231) was more than 100 µM in each case. In the case of `CCCCCCCCn1cc(CNC(C)=O)c2cc(-c3cccc(C)c3)ccc21`, the values for the IC50 (in experiment [1]; in the experiment on MDA-MB-231) were 1.8 µM and 30 µM, respectively. On the same counts, the results for `CCCCCCCCn1cc(CNS(C)(=O)=O)c2cc(-c3cccc(C)c3)ccc21` are 1.2 µM and 17.5 µM. The corresponding values for `CCCCCCCCn1cc(CC(N)=O)c2cc(-c3ccccc3C)ccc21` are 1 µM and 21.2 µM. `CCCCCCCCn1cc(CN(CC)CC)c2cc(-c3ccccc3C)ccc21`: the figures for the IC50 (in experiment [1]; with MDA-MB-231) were 0.6 µM and 5.5 µM, respectively.

On to `CCCCCCCCn1cc(CN(CC)CC)c2cc(-c3ccc(C)cc3)ccc21`, for which the results for the IC50 (in experiment [1]; in the experiment on MDA-MB-231) were 0.6 µM and 3.4 µM, respectively. Regarding `CCCCCCCCn1cc(CC(N)=O)c2cc(-c3cccc(OC)c3)ccc21`, the IC50 in experiment [1] was 1.9 µM; in the experiment with MDA-MB-231 it was 22.4 µM. In the case of `CC(C)=CCn1ccc2cc(-c3cccc(C)c3)ccc21`, the IC50 with MDA-MB-231 was more than 100 µM. With `CCN(CC)Cc1cn(CC=C(C)C)c2ccc(-c3cccc(C)c3)cc12`, the IC50 in experiment [1] amounted to 2.4 µM; in the experiment on MDA-MB-231 it was 3.8 µM. Consider `CCCCCCCCn1cc(CC(N)=O)c2cc(-c3ccccc3)ccc21`, for which the IC50 was 1.8 µM in experiment [1] and 26 µM in the experiment on MDA-MB-231. Turning to `CC(C)=CCn1cc(CN2CCCCC2)c2cc(-c3cccc(C)c3)ccc21`, the IC50 in experiment [1] came to 2.1 µM; with MDA-MB-231, 3.9 µM. With `CC(C)=CCn1cc(CN2CCOCC2)c2cc(-c3cccc(C)c3)ccc21`, the IC50 in the experiment on MDA-MB-231 stood at 34 µM. As for `CCCCCCCCn1cc(CC(N)=O)c2ccccc21`, the figures for the IC50 (in experiment [1]; in the experiment with MDA-MB-231) were 6.5 µM and 50 µM, respectively. `CCCCCCCCn1cc(CC(N)=O)c2cc(F)ccc21`: the IC50 with MDA-MB-231 is 70 µM.

Regarding `CCCCCCCCn1cc(CN(CC)CC)c2cc(F)ccc21`, the IC50 in experiment [1] was determined as 4.1 µM; with MDA-MB-231, 7.2 µM. As to `CCN(CC)Cc1cn(CC=C(C)C)c2ccc(F)cc12`, the IC50 came to 35 µM in experiment [1] and 32 µM in the experiment on MDA-MB-231.

As for `CC(C)=CCn1cc(CC(N)=O)c2cc(-c3cccc(C)c3)ccc21`, the IC50 came out at 7.7 µM in experiment [1] and 28.5 µM in the experiment on MDA-MB-231. The corresponding values for `CC(C)=CCC/C(C)=C/Cn1cc(CC(N)=O)c2cc(-c3cccc(C)c3)ccc21` are 1 µM and 10.6 µM.

On to `CCCCCCCCn1cc(CC(=O)N(CC)CC)c2cc(-c3cccc(OC)c3)ccc21`, for which the IC50 in experiment [1] is 0.8 µM; in the experiment with MDA-MB-231, 52 µM. In the case of `CCCCCCCCn1cc(CC(=O)N(CC)CC)c2cc(-c3cccc(OCC)c3)ccc21`, the results for the IC50 (in experiment [1]; with MDA-MB-231) were 1 µM and 26.8 µM, respectively. Take `CCCCCCCCn1ccc2cc(-c3cccc(C)c3)ccc21`: the IC50 (in experiment [1]; in the experiment on MDA-MB-231) was more than 100 µM in each case. For `CCCCCCCCn1cc(CC(=O)N(C)C)c2cc(-c3cccc(C)c3)ccc21`, the IC50 turned out to be 1.5 µM in experiment [1] and 31 µM in the experiment with MDA-MB-231. On the same counts, the results for `CCCCCCCCn1cc(CC(=O)N(CC)CC)c2cc(-c3cccc(C)c3)ccc21` are 1.4 µM and 27 µM. `CCCCCCCCn1cc(CC(=O)N2CCCC2)c2cc(-c3cccc(C)c3)ccc21`: the concentration for half-maximal inhibition (IC50) in experiment [1] is 1.2 µM; with MDA-MB-231 it was 15.6 µM. On to `CCCCCCCCn1cc(CC(=O)N2CCCCC2)c2cc(-c3cccc(C)c3)ccc21`, for which the IC50 is 1.8 µM in experiment [1] and 28.9 µM in the experiment on MDA-MB-231. For `CCCCCCCCn1cc(CC(=O)N2CCN(C)CC2)c2cc(-c3cccc(C)c3)ccc21`, the IC50 in the experiment with MDA-MB-231 was found to be 19.7 µM. For `CCCCCCCCn1cc(CN)c2cc(-c3cccc(C)c3)ccc21`, the results for the IC50 (in experiment [1]; in the experiment on MDA-MB-231) were 0.7 µM and 2.9 µM, respectively. As for `CCCCCCCCn1cc(CN(C)C)c2cc(-c3cccc(C)c3)ccc21`, the IC50 in experiment [1] came to 1.3 µM; in the experiment on MDA-MB-231, 6.8 µM. For `CCCCCCCCn1cc(CN(CC)CC)c2cc(-c3cccc(C)c3)ccc21`, the figures for the IC50 (in experiment [1]; in the experiment on MDA-MB-231) were 0.7 µM and 3.6 µM, respectively. Take `CCCCCCCCn1cc(CN(C(C)C)C(C)C)c2cc(-c3cccc(C)c3)ccc21`: the IC50 amounted to 1.7 µM in experiment [1] and 20.1 µM in the experiment on MDA-MB-231. As for `CCCCCCCCn1cc(CN(CCC)CCC)c2cc(-c3cccc(C)c3)ccc21`, the IC50 in experiment [1] amounted to 0.8 µM; in the experiment on MDA-MB-231, 13 µM. Consider `CCCCCCCCn1cc(CN(C)C(C)C)c2cc(-c3cccc(C)c3)ccc21`, for which the IC50 came out at 0.9 µM in experiment [1] and 5.3 µM with MDA-MB-231. For `CCCCCCCCn1cc(CN2CCCC2)c2cc(-c3cccc(C)c3)ccc21`, the IC50 in experiment [1] was 0.5 µM; in the experiment with MDA-MB-231, 5.1 µM. Take `CCCCCCCCn1cc(CN2CCCCC2)c2cc(-c3cccc(C)c3)ccc21`: the IC50 in experiment [1] is 0.7 µM; with MDA-MB-231, 4.9 µM. As to `CCCCCCCCn1cc(CC(N)=O)c2cc(-c3cccc(OCC)c3)ccc21`, the IC50 was 1.3 µM in experiment [1] and 18.7 µM with MDA-MB-231. In the case of `Cc1cccc(-c2ccc3c(c2)c(CC(N)=O)cn3Cc2cccc(C(F)(F)F)c2)c1`, the IC50 came to 2.5 µM in experiment [1] and 17.2 µM with MDA-MB-231.

`CCCCCCCCn1cc(CC(N)=O)c2cc(-c3ccc(C)cc3)ccc21`: the IC50 in experiment [1] amounted to 1 µM. On to `Cc1cccc(-c2ccc3[nH]cc(CC(N)=O)c3c2)c1`, for which the IC50 in experiment [1] was 33 µM; in the experiment with MDA-MB-231 it was more than 100 µM.
